A short description of the series: Toxicity liver stage against HepG2, at 10uM. The arrangement: test concentration 10 uM, cell line HepG2-A16-CD81EGFP. As to conditions: human, HepG2-A16-CD81EGFP cells; read-out: INHIBITION
The series is classed as cell-based. Summed up: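 Uninfected HepG2-A16-CD81EGFP cells, 3 × 10^3 per well, 1536-well, plated on prespotted compound at 10 μM final, parasite-free screening media added to match infected plates; puromycin 10 μM positive, DMSO 0.5% negative; run in parallel with 48 h PbLuc assay at 37 °C, 5% CO2; viability by CellTiter-Glo luminescence, normalized to controls.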

Take `Cc1cc(Cl)ccc1NCc1ccc(C(=O)N(C)C)[nH]1`: the cytotoxicity at 10 µM amounted to 7.31%.
As to `CN(Cc1ncc[nH]1)S(=O)(=O)c1cccc(C(=O)N2CCOCC2)c1`, the cytotoxicity at 10 µM is -9.5%.
Regarding `Cn1cc(CN2CC[C@]3(C[C@H](Oc4ccccn4)CO3)C2)cn1`, the cytotoxicity at 10 µM turned out to be 10.8%.
To `CN(C)Cc1cnc(C2CCN(C(=O)c3cc(F)cc(F)c3)C2)[nH]1` (stereo unspecified) belongs 2.5%; to `COCC1CN(C(=O)c2cccc(C)n2)Cc2nccn2C1` (stereo unspecified), -103%; to `CN1CCN(S(=O)(=O)c2cccc(F)c2)Cc2cccnc21`, -110%.
For `Cc1nc(NC(=O)c2ccc(-n3ncc(C#N)c3N)cc2)sc1C`, the cytotoxicity at 10 µM came to 7.13%.
`NC(=O)c1ccc(OCCC(=O)NC2CCc3c(F)cccc32)cc1` (stereo unspecified): the cytotoxicity at 10 µM was found to be 2.02%.
For `CN(C)S(=O)(=O)N1CCC(Oc2ccc(C#N)cn2)CC1`, the cytotoxicity at 10 µM came to 4.16%.
As to `O=C1COc2ccc(S(=O)(=O)NCC3CCCO3)c3c2N1CCC3` (stereo unspecified), the cytotoxicity at 10 µM is -4.2%.
Next, `Cc1ccc(C(=O)N2CCCN(Cc3cccs3)CC2)c(=O)[nH]1`: 1.45%.
Next, `CC(Oc1ccc(OCc2ncc(C(C)C)o2)cc1)C(N)=O` (stereo unspecified): -10.4%; `CN(c1ccc(CNc2ccc(Cl)cn2)cc1)S(C)(=O)=O`: 5.03%; `Nc1cc2c(nn1)CCN(C(=O)c1csc(-c3cccs3)n1)C2`: -1.32%.
Turning to `CCN1CCN(c2ccc(CNC(=O)c3c(C)noc3C)cn2)CC1`, the cytotoxicity at 10 µM came to 0.265%.
`Cc1ccc(-c2n[nH]cc2CN(Cc2nccn2C)C(C)C)cc1C`: the cytotoxicity at 10 µM was determined as 2.57%.
`CCc1ccc(O)c(C(=O)N2CCCN(CC(=O)N(CC)CC)CC2)c1`: the cytotoxicity at 10 µM was 6.62%.
On to `COc1cc(-c2nc3c([nH]2)CCCNC3=O)cc(OC)c1OC`, for which the cytotoxicity at 10 µM amounted to 9.62%.
In the case of `CN(C)C(=O)N[C@@H]1CN(S(C)(=O)=O)[C@@H]2CCCO[C@@H]21`, the cytotoxicity at 10 µM was 2.62%.
As for `CN1CCN(c2cc(NC(=O)Cn3ccc4ccccc43)ncn2)CC1`, the cytotoxicity at 10 µM is -0.973%.
Next, `Cc1cn2cc(C(=O)NC3CCCN(c4ncccn4)C3)ccc2n1` (stereo unspecified): 12.1%.
For `Fc1ccccc1-c1cc(N2[C@@H]3CC[C@H]2CNC3)n2nccc2n1`, the cytotoxicity at 10 µM amounted to 23.1%.
Regarding `COc1ccc(OCCN2CCC(c3ccnn3CCO)CC2)cc1`, the cytotoxicity at 10 µM is -6.9%.
In the case of `Cc1ccnc(N2CCC(OCCN3CCCCC3)C2)n1` (stereo unspecified), the cytotoxicity at 10 µM was -49.4%.
For the compound `Cc1nnc(NC(=O)CN(C)C2CCCN(c3cccnn3)C2)s1` (stereo unspecified), the cytotoxicity at 10 µM was -5.64%.
Regarding `CCC(C)NC(=O)c1cc(S(N)(=O)=O)c(Br)s1` (stereo unspecified), the cytotoxicity at 10 µM is -4.38%.
As for `CS(=O)(=O)Cc1nc(CNc2c(F)cc(F)cc2F)cs1`, the cytotoxicity at 10 µM was -4.73%.
Regarding `Cc1cccc(OCCNC(=O)C(C)S(=O)(=O)C2CCCC2)c1` (stereo unspecified), the cytotoxicity at 10 µM came to 6.72%.
In the case of `Cc1ccsc1CNc1ccccc1C(=O)N1CCNC(=O)C1`, the cytotoxicity at 10 µM was -1.68%.
For `CN(C)c1ccccc1CN1CCCC(N2CCCC2=O)C1` (stereo unspecified), the cytotoxicity at 10 µM is -9.13%.
Regarding `Cc1cnn(CCNCC(O)COc2ccc(Cl)cc2)c1` (stereo unspecified), the cytotoxicity at 10 µM was -12.6%.
For `Cc1cc2n(n1)CC(CNC1CCN(c3ccccn3)CC1)CN2` (stereo unspecified), the cytotoxicity at 10 µM was 6.09%.
For `CN(CCc1ccccn1)c1cnn(C)c(=O)c1Br`, the cytotoxicity at 10 µM is -5.03%.
Turning to `COc1cc(-c2n[nH]c(CC#N)n2)cc(OC)c1OC`, the cytotoxicity at 10 µM was -175%.
To `CC(C)C1=NOC2(CCN(C(=O)C3CCCC3)CC2)C1` belongs 6.69%; to `Cc1c(C(=O)NCC(C)C)nnn1-c1cccc2c1CCN(C(C)C)C2`, -12.3%; to `CN(C)c1ccc(NC(=O)N2CCc3sccc3C2)cn1`, -4.16%.
As for `CN(C)Cc1nc(C(C)(C)NC(=O)c2cccc3ccccc23)no1`, the cytotoxicity at 10 µM is -1.8%.
Take `Cn1cnnc1C1CCCN(C(=O)c2n[nH]c3ccccc23)C1` (stereo unspecified): the cytotoxicity at 10 µM came to 0.914%.
For the compound `CC(O)C1CCN(Cc2cnc3c(-c4ccccc4)cnn3c2)CC1` (stereo unspecified), the cytotoxicity at 10 µM was -0.537%.
Turning to `CCCN1C(=O)[C@@H]2CC[C@H]1CN(S(=O)(=O)c1cccc(Cl)c1)C2`, the cytotoxicity at 10 µM is -2.78%.
For the compound `Cn1ccnc1CN1CCCN(C(=O)CC(C2CC2)C2CC2)CC1`, the cytotoxicity at 10 µM was -19.8%.
As to `COc1cc(N2CC[C@@H](OC)[C@@H]2Cc2cnn(C)c2)ncn1`, the cytotoxicity at 10 µM is -0.155%.
Next, `O=C([C@H]1CC[C@@H]2[C@@H](CCN2C2CCOCC2)O1)N1CCOCC1`: -0.824%.
As to `COc1ncc(C2(O)CCN(Cc3cccs3)CC2)c(OC)n1`, the cytotoxicity at 10 µM worked out at 1.9%.
Consider `O=C(N1CCOCC1)N1CCC2(CC1)CN(c1ccccn1)CCO2`, for which the cytotoxicity at 10 µM is -78.2%.
Regarding `Cn1cnnc1SCC(=O)NC1CC(=O)N(CCc2cccc(Cl)c2)C1` (stereo unspecified), the cytotoxicity at 10 µM turned out to be 2.3%.
In the case of `Cc1cc(CN(C)Cc2ccccc2N2CCCCC2)n[nH]1`, the cytotoxicity at 10 µM was -2.98%.
As for `CN(Cc1ccccc1F)C(=O)Cn1cc(NC(=O)C(C)(C)C)cn1`, the cytotoxicity at 10 µM worked out at 5.23%.
On to `Cc1cnn(C2CN(CC(=O)Nc3cccnc3)C2)c1`, for which the cytotoxicity at 10 µM is -8.11%.
For the compound `CC(C)(C#N)C(=O)Nc1nccn1Cc1ccc(Br)cc1`, the cytotoxicity at 10 µM is -47.5%.
To `Cc1nn(C)c(C)c1CN(Cc1cccn1-c1ccccn1)C(C)C` belongs 0.936%; to `CNC(=O)c1ccc(C(=O)N2CCCC2c2cnn(C)c2)cn1` (stereo unspecified), -6.41%.
`Clc1ccc(-c2nnc([C@H]3CCN(C4CCCCC4)C3)o2)cc1`: the cytotoxicity at 10 µM was -120%.
For the compound `Cc1ccc(CNC(=O)NCCCO)cc1`, the cytotoxicity at 10 µM was -16.2%.
For the compound `COc1cc(-c2cc(-c3ccn(C)c3)nc(N)c2C#N)cc(OC)c1O`, the cytotoxicity at 10 µM was -7.77%.
With `Cc1cnn(CC2CCCCN2Cc2nccn2CC(F)(F)F)c1` (stereo unspecified), the cytotoxicity at 10 µM is -13.7%.
Take `Cc1cnn(CC2CCCN2C(=O)c2csc(C3CC3)n2)c1` (stereo unspecified): the cytotoxicity at 10 µM was -17.8%.
Take `CCc1cc(CNC(=O)N2CCN(c3nc(C)c(C)s3)CC2)on1`: the cytotoxicity at 10 µM was -11.6%.
In the case of `Cc1ccc(C(=O)N2CCCCC2c2[nH]ncc2S(C)(=O)=O)cn1` (stereo unspecified), the cytotoxicity at 10 µM was -6.72%.
For the compound `CCN1CCOCC2(CCCN(C(=O)c3conc3C)C2)C1` (stereo unspecified), the cytotoxicity at 10 µM is 2.82%.
As for `Cc1cccc2c1ccn2CCC(=O)Nc1c2c(nn1C)CSC2`, the cytotoxicity at 10 µM stood at 3.03%.
Next, `Cc1nccc(N2CCC(Cc3cccc(C(=O)O)c3)CC2)n1`: -135%; `C[C@@H]1CN(Cc2nc(Cc3ccccc3F)no2)C[C@H](C)O1`: 6.74%.
Next, `COc1ccc(S(=O)(=O)NC(=O)COC2CCCCC2)cc1C`: -3.56%.
For the compound `CN(C)CCNC(=O)c1nc2c(o1)CN(C(=O)c1cccnc1)C2`, the cytotoxicity at 10 µM turned out to be 0.109%.
For the compound `CN1CCN(C2CCN(Cc3ccc(Cl)s3)CC2)C1=O`, the cytotoxicity at 10 µM stood at 11.2%.
Consider `O=C(c1ccoc1)N1CC[C@@H](N2CCOCC2)[C@@H]1Cc1ccccc1`, for which the cytotoxicity at 10 µM was -82%.
Next, `Cc1noc(C)c1CNC(=O)N1CCC(CO)CC1`: -8.08%; `CCc1cnc(CN(C)C2CCN(CCNS(=O)(=O)CC)C2)o1` (stereo unspecified): 8.94%; `Cc1nccn1-c1ccc(N2CCC(N[C@H](C)C(C)C)CC2)cc1`: -6.39%.

Source of the values: ChEMBL document CHEMBL4513216, “Probing the Open Global Health Chemical Diversity Library for Multistage-Active Starting Points for Next-Generation Antimalarials” (ACS Infect Dis, 2020).
